One block for each compound: values may come before it. Activity calls are given as the source filed them. The rule behind the calls is not given here.
Columns and labels:
[1] = Permeability of the compound at pH 7.4 PBS buffer at 100 uM measured upto 6 hrs by PAMPA-BBB assay
Histone deacetylase 1 = Histone deacetylase 1 (Homo sapiens, UniProt Q13547); test: Inhibition of human recombinant HDAC1 at 10 uM using ZMAL (Z-(Ac)Lys-AMC fluorogenic substrate incubated for 90 mins by fluorescence method
Chain of Histone deacetylase 1 (Q13547 whole entry): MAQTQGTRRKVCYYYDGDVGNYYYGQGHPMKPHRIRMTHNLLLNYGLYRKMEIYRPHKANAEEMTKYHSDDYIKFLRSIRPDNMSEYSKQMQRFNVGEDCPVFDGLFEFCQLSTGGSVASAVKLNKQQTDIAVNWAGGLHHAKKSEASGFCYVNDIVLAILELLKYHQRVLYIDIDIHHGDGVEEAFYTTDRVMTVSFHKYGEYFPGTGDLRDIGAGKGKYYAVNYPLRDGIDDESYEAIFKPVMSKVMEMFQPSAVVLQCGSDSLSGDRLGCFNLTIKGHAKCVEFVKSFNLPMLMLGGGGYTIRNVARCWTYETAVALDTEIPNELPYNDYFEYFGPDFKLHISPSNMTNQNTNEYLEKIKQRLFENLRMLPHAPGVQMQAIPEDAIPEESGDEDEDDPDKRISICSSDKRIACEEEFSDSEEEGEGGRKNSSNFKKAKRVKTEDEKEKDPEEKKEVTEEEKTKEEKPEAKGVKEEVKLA

[2] = target: T1, Protein deacetylase HDAC6 (Homo sapiens) (UniProt Q9UBN7); test: Inhibition of human recombinant HDAC6 at 10 uM using ZMAL (Z-(Ac)Lys-AMC fluorogenic substrate incubated for 90 mins by fluorescence method
T1 sequence (whole entry): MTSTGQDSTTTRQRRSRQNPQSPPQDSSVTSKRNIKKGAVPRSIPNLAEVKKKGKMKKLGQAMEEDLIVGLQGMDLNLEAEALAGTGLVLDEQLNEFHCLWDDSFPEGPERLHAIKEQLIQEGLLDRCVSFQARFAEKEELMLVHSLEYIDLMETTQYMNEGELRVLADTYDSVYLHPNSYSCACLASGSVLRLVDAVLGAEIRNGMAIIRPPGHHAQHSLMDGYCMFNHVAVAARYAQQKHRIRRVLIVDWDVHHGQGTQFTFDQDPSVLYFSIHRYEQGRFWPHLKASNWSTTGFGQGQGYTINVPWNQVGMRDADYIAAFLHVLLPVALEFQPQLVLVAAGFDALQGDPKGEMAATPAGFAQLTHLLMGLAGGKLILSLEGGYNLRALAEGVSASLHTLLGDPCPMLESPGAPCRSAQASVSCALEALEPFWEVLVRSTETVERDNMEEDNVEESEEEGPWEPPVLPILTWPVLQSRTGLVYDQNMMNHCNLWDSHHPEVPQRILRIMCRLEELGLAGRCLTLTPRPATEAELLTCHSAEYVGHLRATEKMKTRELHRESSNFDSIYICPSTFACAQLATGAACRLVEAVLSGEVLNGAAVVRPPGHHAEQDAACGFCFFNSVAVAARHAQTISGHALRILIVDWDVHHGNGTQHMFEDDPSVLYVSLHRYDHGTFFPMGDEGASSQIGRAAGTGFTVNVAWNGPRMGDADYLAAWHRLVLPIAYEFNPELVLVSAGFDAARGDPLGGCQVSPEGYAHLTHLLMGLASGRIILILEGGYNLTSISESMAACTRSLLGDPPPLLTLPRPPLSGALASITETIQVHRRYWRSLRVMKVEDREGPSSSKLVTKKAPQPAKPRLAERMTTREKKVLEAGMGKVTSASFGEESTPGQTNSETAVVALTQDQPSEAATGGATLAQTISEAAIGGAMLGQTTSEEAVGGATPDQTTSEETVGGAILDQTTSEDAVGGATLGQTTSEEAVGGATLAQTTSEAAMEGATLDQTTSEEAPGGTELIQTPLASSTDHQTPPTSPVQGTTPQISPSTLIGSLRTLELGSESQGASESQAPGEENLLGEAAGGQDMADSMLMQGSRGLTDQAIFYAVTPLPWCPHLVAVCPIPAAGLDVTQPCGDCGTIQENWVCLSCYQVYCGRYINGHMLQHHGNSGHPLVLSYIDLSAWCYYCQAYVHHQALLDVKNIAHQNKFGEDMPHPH

[3] = Neurotoxicity against rat CGN cells assessed as cell viability at 25 uM incubated for 24 hrs by MTT assay; type: toxicity, cell-based; conditions: read-out: Activity
Method in brief: (§1)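 Primary rat cerebellar granule neuron cultures were exposed for 24 h to 5, 25 or 50 μM. Viability was measured by MTT and expressed as percentage of untreated controls, as mean ± SE of at least three experiments, each run in triplicate.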

[4] = Neurotoxicity against rat CGN cells assessed as cell viability at 50 uM incubated for 24 hrs by MTT assay; type: toxicity, cell-based; conditions: read-out: Activity; method in brief: as §1
N9 [5] = test: Immunomodulatory activity in mouse N9 cells assessed as reduction in LPS-induced iNOS expression at 5 to 25 uM incubated for 24 hrs by Western blot analysis; type: functional, cell-based
Method in brief: (§2)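 N9 mouse microglial cells stimulated with LPS (100 ng/mL) and treated at 5 and 25 μM. iNOS and MRC1 levels were read by Western blot with GAPDH as loading control. Densitometry is expressed as percentage of LPS-only cells, as mean ± SE of three independent experiments.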

N9 [6] = test: Immunomodulatory activity in mouse N9 cells assessed as increase in LPS-induced MRC1 expression at 5 to 25 uM incubated for 24 hrs by Western blot analysis; type: functional, cell-based; method in brief: as §2
Rattus norvegicus = organism: Rattus norvegicus; test: Neuroprotective activity against low serum/K+ deprivation-induced toxicity in rat CGN cells assessed as increase in cell viability at 5 to 25 uM pre-treated for 6 hrs followed by 24 hrs co-treatment with serum/K+ starvation and measured after 24 hrs by MTT assay; type: functional, cell-based
Method in brief: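 Primary rat cerebellar granule neurons were pretreated for 6 h, then cotreated for 24 h under low-serum and K+ deprivation to induce death. Viability was compared with control and deprivation-only conditions, with tacrine as reference compound.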

Papp at 6 h, 100 µM [1]: 3.1 ×10⁻⁶ cm/s
SMILES: CCCCCCCCCCCCCCCc1cccc(O)c1

inhibition (Histone deacetylase 1): < 15%
inhibition [2]: < 15%
SMILES: COc1cccc(CCCCCCCC(=O)O)c1

SMILES: O=C(CCCCCCC(=O)Nc1ccccc1)NO [VORINOSTAT]
viability at 24 h, 25 µM [3]: 70%
viability at 24 h, 50 µM [4]: 52%
Activity (N9 [5]): Active
Activity (N9 [6]): inactive
Activity (Rattus norvegicus): inactive

Papp at 6 h, 100 µM [1]: 5.1 ×10⁻⁶ cm/s
SMILES: CN(C)CCCN1c2ccccc2Sc2ccc(Cl)cc21 [CHLORPROMAZINE]

Papp at 6 h, 100 µM [1]: 2.7 ×10⁻⁶ cm/s
SMILES: CO/N=C(\C(=O)N[C@@H]1C(=O)N2C(C(=O)O)=C(COC(N)=O)CS[C@H]12)c1ccco1 [CEFUROXIME]

Papp at 6 h, 100 µM [1]: 3.75 ×10⁻⁶ cm/s
SMILES: Nc1c2c(nc3ccccc13)CCCC2 [TACRINE]

Reference: ChEMBL document CHEMBL4433221, “Novel Sustainable-by-Design HDAC Inhibitors for the Treatment of Alzheimer's Disease” (ACS Med Chem Lett, 2019)
